Publication PMC6531046 (Bioorganic & medicinal chemistry, 2019)
Entries after “also recorded” stand apart in the source; their conditions may differ.

Key:
[1] = tested on: T. b. brucei Lister 427 cells; assay: T. brucei cell viability analysis; assay type: cell-based, Trypanosoma brucei brucei; conditions: IC50 mammalian cells / IC50 T. brucei
Outline: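 Index is mammalian-cell IC50 divided by T. brucei IC50. Parasite arm: bloodstream-form Lister 427 in HMI-9/10% FBS, 37°C, 7.5% CO2; 5,000 cells, compound with 0.1% DMSO, 48 h; MTS 3 h, A490. Mammalian arm: HEK293 or RAW264.7 in RPMI1640/10% FBS, 3000 cells seeded 24 h, compound 48 h; MTT 3 h, A570. Quadruplicates normalized, dose–response fitted.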

tubulin = tubulin (Trypanosoma brucei rhodesiense, UniProt P04106+P04107); assay: Tubulin polymerization in T. brucei cells; assay type: cell-based; conditions: 12 h treatment, different doses, western blot vs DMSO
Outline: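 Bloodstream-form T. b. brucei Lister 427 (HMI-9, 10% FBS, 37°C, 7.5% CO2) treated 12 h with varying doses in 0.5% DMSO; washed in TDB with protease inhibitors, lysed 5 min at 4°C in Pipes pH 6.8/EGTA/MgCl2/0.15% Triton X-100/glycerol; 15,000 g 30 min spin separated soluble (non-polymerized) supernatant from pellet, RIPA-boiled (polymerized). Equal cell-equivalent fractions blotted with anti-tubulin antibody.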

[2] = tested on: T. b. brucei Lister 427 cells; conditions: earlier study, cited from earlier work

Sequence of tubulin (P04107 whole entry): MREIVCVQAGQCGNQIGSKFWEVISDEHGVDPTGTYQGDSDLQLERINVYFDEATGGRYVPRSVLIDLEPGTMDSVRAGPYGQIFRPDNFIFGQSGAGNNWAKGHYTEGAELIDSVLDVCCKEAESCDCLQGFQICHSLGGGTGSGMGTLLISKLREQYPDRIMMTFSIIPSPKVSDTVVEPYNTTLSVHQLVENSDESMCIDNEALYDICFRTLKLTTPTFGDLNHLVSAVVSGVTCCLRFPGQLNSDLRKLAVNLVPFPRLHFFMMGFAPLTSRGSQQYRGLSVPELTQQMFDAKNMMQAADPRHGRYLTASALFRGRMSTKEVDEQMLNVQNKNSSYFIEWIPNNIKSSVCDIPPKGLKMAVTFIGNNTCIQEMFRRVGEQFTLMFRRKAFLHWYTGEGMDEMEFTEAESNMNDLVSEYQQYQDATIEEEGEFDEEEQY
Sequence of tubulin (P04106 whole entry): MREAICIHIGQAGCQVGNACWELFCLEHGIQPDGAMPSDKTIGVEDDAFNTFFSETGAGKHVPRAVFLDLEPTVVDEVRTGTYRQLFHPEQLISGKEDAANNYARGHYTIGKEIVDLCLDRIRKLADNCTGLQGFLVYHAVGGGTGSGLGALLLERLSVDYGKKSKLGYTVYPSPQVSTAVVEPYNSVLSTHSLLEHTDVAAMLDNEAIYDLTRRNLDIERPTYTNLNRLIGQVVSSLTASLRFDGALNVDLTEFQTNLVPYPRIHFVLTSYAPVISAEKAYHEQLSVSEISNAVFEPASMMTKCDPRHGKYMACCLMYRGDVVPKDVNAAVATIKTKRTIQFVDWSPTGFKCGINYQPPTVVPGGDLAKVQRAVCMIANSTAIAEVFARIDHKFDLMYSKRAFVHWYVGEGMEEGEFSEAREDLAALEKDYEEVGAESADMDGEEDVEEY

Compound	selectivity index (mammalian cell line not given) [1]	effect on tubulin polymerization in T. brucei cells (tubulin)	selectivity index ([2]; IC50 human cell growth / IC50 T. brucei cell growth)	IC50 to inhibit trypanosomal cell proliferation [2]
Cc1cc(NC(=O)c2cc(C(F)(F)F)cc(C(F)(F)F)c2)ccc1NS(C)(=O)=O [Compound 5, N-(4-(Methylsulfonamido)-3-Methylphenyl)-3,5-Bis(Trifluoromethyl)Benzamide]	above 50	profound effect on tubulin function; also recorded: decreased the amount of polymerized tubulin in a dose-dependent manner; also recorded: inhibit the tubulin polymerization in T. brucei cells	–	–
Cc1cc(NC(=O)c2cc(C(F)(F)F)cc(C(F)(F)F)c2)ccc1NS(=O)(=O)C(F)(F)F [Compound 15, N-(3-Methyl-4-Trifluoromethanesulfonylamino-Phenyl)-3,5-Bis-Trifluoromethyl-Benzamide]	–	–	around 7000	70 nM
CCS(=O)(=O)Nc1ccc(NC(=O)c2ccc(Cl)c([N+](=O)[O-])c2)cc1Cl [Compound 39, 4-Chloro-N-(3-Chloro-4-(Ethylsulfonamido)-Phenyl)-3-Nitrobenzamide]	below 50	–	–	–
CCS(=O)(=O)Nc1ccc(NC(=O)c2cc(C(F)(F)F)cc(C(F)(F)F)c2)cc1Cl [Compound 40, N-(3-Chloro-4-(Ethylsulfonamido)Phenyl)-3,5-Bis(Trifluoromethyl)Benzamide]	below 50	–	–	–
N#Cc1ccc(C(=O)Nc2ccc(NS(=O)(=O)C(F)(F)F)c(F)c2)cc1 [Compound 57, 4-Cyano-N-(3-Fluoro-4-(Trifluoromethylsulfonamido)Phenyl)Benzamide]	–	decreased the amount of polymerized tubulin in a dose-dependent manner; also recorded: inhibit the tubulin polymerization in T. brucei cells	–	–
